For data set [1] the following is noted: cited from earlier work.
Data set [2] is classed as in vivo, human. The note with it: for Plasma concentration at 6 h after clopidogrel administration: most subjects, LLOQ 0.25 ng/mL; for AUC(0-inf) / AUC(0-t) / Vd/F / half-life: human, po.
For data set [3], the system named is ADP-induced platelet aggregation. Nature of the data set: ADP-induced whole-blood platelet aggregation, Multiplate impedance aggregometer. In kind it is in vivo, human. Put shortly: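 Caucasian patients from central Poland undergoing coronary or peripheral interventions received the test drug orally, fasting, 75 mg daily for 7 days beforehand. Blood was drawn 2–3 h post-dose into hirudin tubes, diluted 1:1 with 0.9 % NaCl, and stirred 3 min at 37 °C. ADP was added at 6.4 μmol/L, and impedance was recorded for 6 min. Aggregation was expressed as AUC (AU·min).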

The conditions of data set [4]: cited from earlier work. The source holds these as a separate data set.
Setting [5] is: patients, oral clopidogrel 75 mg for 7 days, plasma.
The mark [6] stands for this setting: patients, oral clopidogrel 75 mg, plasma.
Setting [7] is: patients, single oral clopidogrel 300 mg loading dose, plasma.
The mark [8] stands for this setting: patients, single oral clopidogrel 300 mg, plasma.
The mark [9] stands for this setting: clopidogrel 75 mg, diabetes mellitus no (n = 19).
The mark [10] stands for this setting: clopidogrel 75 mg, diabetes mellitus yes (n = 11).
The mark [11] stands for this setting: clopidogrel 75 mg, proton-pump inhibitors no (n = 15).
Setting [12] is: clopidogrel 75 mg, proton-pump inhibitors yes (n = 13).
[13] abbreviates: healthy volunteers, clopidogrel 75 mg, ref 10.
Setting [14] is: clopidogrel 75 mg, single subject.
The mark [15] stands for this setting: clopidogrel 75 mg maintenance dose, 6.4 μmol/L ADP.

Where two headings read alike, the source gives them in different places.

With `COC(=O)[C@H](c1ccccc1Cl)N1CCC(S)/C(=C\C(=O)O)C1` (some centres unmarked) [CTM], the C max in data set [1] (healthy control subjects, clopidogrel 600 mg) is given as 14.5 ng/mL; in data set [1] (patients with a history of stent thrombosis, clopidogrel 600 mg) it was 3.2 ng/mL. In addition, the Concentrations in plasma in data set [1] (method not distinguishing H3 and H4 isomers) is on record as greater than 20 ng/mL.
Consider `O=C(O)[C@H](c1ccccc1Cl)N1CCc2sccc2C1` [CLPM], for which the “C max in plasma relative to that of the parent drug” value in data set [2] (patients, clopidogrel 75 and 300 mg) was “thousand-fold greater”. For the same compound, in data set [2] (setting [5]), the “C max (mean ± SD)” value was 2,516 ± 1,754 ng/mL. Besides, in data set [2] (setting [6]), the “AUCt (mean ± SD)” value was 11,077 ± 7,768 ng·h/mL, the “AUC∞ (mean ± SD)” value is 12,383 ± 8,552 ng·h/mL and the “t max (mean ± SD)” value turned out to be 1.37 ± 0.74 h. For the same compound, the “C max (mean ± SD)” value in data set [2] (setting [7]) was 8,464 ± 3,772 ng/mL. In data set [2] (setting [8]), the “AUCt (mean ± SD)” value was 32,979 ± 12,321 ng·h/mL, the “AUC∞ (mean ± SD)” value was 37,249 ± 13,861 ng·h/mL and the “t max (mean ± SD)” value worked out at 1.61 ± 1.21 h.
Take `COC(=O)[C@H](c1ccccc1Cl)N1CC[C@H](S)/C(=C\C(=O)O)C1` [H3]: the “AUCt (mean ± SD)” value in data set [2] (setting [9]) turned out to be 6.71 ± 4.47 ng·h/mL; in data set [2] (setting [10]), 7.88 ± 9.33 ng·h/mL; in data set [2] (setting [11]) it was 7.03 ± 5.52 ng·h/mL; in data set [2] (setting [12]), 7.76 ± 8.16 ng·h/mL; in data set [2] (setting [6]), 7.37 ± 6.71 ng·h/mL; in data set [2] (setting [8]), 11.24 ± 8.31 ng·h/mL. Also, the “C max (mean ± SD)” value in data set [2] (setting [9]) came to 4.90 ± 4.02 ng/mL; in data set [2] (setting [10]), 5.96 ± 7.69 ng/mL; in data set [2] (setting [11]) it was 5.00 ± 4.93 ng/mL; in data set [2] (setting [12]), 5.94 ± 6.63 ng/mL; in data set [2] (setting [5]), 5.29 ± 5.54 ng/mL; in data set [2] (setting [7]), 8.47 ± 1.69 ng/mL. For the same compound, the “Plasma concentration at 6 h after clopidogrel administration” value in data set [2] is “below the limit of quantification”. Besides, the “AUC∞ (mean ± SD)” value in data set [2] (setting [6]) came to 7.96 ± 6.85 ng·h/mL; in data set [2] (setting [8]) it was 11.70 ± 8.33 ng·h/mL. For the same compound, the “t max (mean ± SD)” value in data set [2] (setting [6]) is 1.08 ± 0.62 h; in data set [2] (setting [8]), 0.83 ± 0.29 h. For the same compound, the “t ½ (mean ± SD)” value in data set [2] (setting [6]) is 0.78 ± 0.78 h; in data set [2] (setting [8]), 0.72 ± 0.18 h. The C max in data set [1] (setting [13]) is recorded as 17.8 ng/mL.
On to `COC(=O)[C@H](c1ccccc1Cl)N1CCC(S)/C(=C\C(=O)O)C1` (some centres unmarked) [H4], for which the “Exposure to H4 relative to exposure to the H3 isomer” value in data set [2] (after clopidogrel 300 mg (n = 3)) was “two times greater”. Also, the “AUCt (mean ± SD)” value in data set [2] (setting [9]) is on record as 10.46 ± 9.78 ng·h/mL; in data set [2] (setting [10]), 11.69 ± 9.63 ng·h/mL; in data set [2] (setting [11]), 9.69 ± 9.81 ng·h/mL; in data set [2] (setting [12]), 13.10 ± 9.82 ng·h/mL; in data set [2] (setting [6]), 11.30 ± 9.58 ng·h/mL; in data set [2] (setting [8]), 25.04 ± 27.41 ng·h/mL. The “C max (mean ± SD)” value in data set [2] (setting [9]) came out at 6.61 ± 6.30 ng/mL; in data set [2] (setting [10]), 8.04 ± 6.55 ng/mL; in data set [2] (setting [11]), 5.92 ± 4.53 ng/mL; in data set [2] (setting [12]), 9.04 ± 8.07 ng/mL; in data set [2] (setting [5]) it was 7.13 ± 6.32 ng/mL; in data set [2] (setting [7]), 17.92 ± 20.38 ng/mL. In data set [2] (clopidogrel 75 mg, single patient), the “C max, one patient with high platelet aggregation (637 AU·min)” value stood at 23.3 ng/mL. In data set [2] (setting [14]), the “C max, one subject with high platelet aggregation (747 AU·min)” value was determined as 2.5 ng/mL. The “Plasma concentration at 6 h after clopidogrel administration” value in data set [2] is reported as “below the limit of quantification”. For the same compound, the “AUC∞ (mean ± SD)” value in data set [2] (setting [6]) is on record as 11.97 ± 9.75 ng·h/mL; in data set [2] (setting [8]), 25.69 ± 27.54 ng·h/mL. Moreover, the “t max (mean ± SD)” value in data set [2] (setting [6]) came to 1.04 ± 0.53 h; in data set [2] (setting [8]), 0.83 ± 0.29 h. For the same compound, the “t ½ (mean ± SD)” value is on record as 0.90 ± 0.86 h in data set [2] (setting [6]) and 0.84 ± 0.20 h in data set [2] (setting [8]). Further, the C max is 16.4 ng/mL in data set [1] (setting [13]) and 11 ng/mL in data set [1] (healthy volunteers, clopidogrel 75 mg, ref 32).
Turning to `COC(=O)[C@H](c1ccccc1Cl)N1CCc2sccc2C1` [Clopidogrel, (+)-S clopidogrel bisulfate, reference compound], the AUC(0-inf) (as a rule, the area under the concentration-time curve extrapolated to infinity) was 6.29 ± 4.11 ng·h/mL in data set [2] (plasma, 75 mg) and 21.8 ± 13.3 ng·h/mL in data set [2] (plasma, 300 mg). Also, the AUC(0-t) (as a rule, the area under the concentration-time curve up to a stated or last time point) in data set [2] (plasma, 75 mg) stood at 5.07 ± 3.8 ng·h/mL; in data set [2] (plasma, 300 mg), 20.8 ± 13.3 ng·h/mL. The Vd/F (commonly the apparent distribution volume after extravascular dosing) in data set [2] (plasma, 75 mg) came out at 39200 ± 33500 L; in data set [2] (plasma, 300 mg), 45500 ± 19200 L. Also, the half-life – broadly, the time needed for the level to fall by half in the phase considered – in data set [2] (plasma, 75 mg) is 1.71 ± 1.28 h; in data set [2] (plasma, 300 mg) it was 1.99 ± 0.44 h. For the same compound, the “CL/F (mean ± SD)” value in data set [2] (patients, oral clopidogrel 75 mg) was 18.96 ± 15.89 ×10^3 L/h; in data set [2] (patients, single oral clopidogrel 300 mg) it was 16.98 ± 10.41 ×10^3 L/h. Besides, the entries for the “C max (mean ± SD)” value in data set [2] (setting [5]) and in data set [2] (setting [7]) were 2.04 ± 2.0 ng/mL and 4.51 ± 3.42 ng/mL, respectively. The “t max (mean ± SD)” value in data set [2] (setting [8]) turned out to be 1.17 ± 0.76 h. In data set [3] (setting [15]), the “Platelet aggregation, mean ± SD” value amounted to 166 ± 146 AU·min. The “Platelet aggregation, median” value in data set [3] (setting [15]) amounted to 141 AU·min. Also, in data set [3] (clopidogrel 75 mg, 38 patients), the “Number of patients characterized as non-responders (AUC >468 AU·min)” value is listed as “two”. For the same compound, the “Number of patients with low platelet aggregation (AUC <100 AU·min)” value in data set [3] (clopidogrel 75 mg, 38 patients) is 14 patients. For the same compound, the “Platelet aggregation (AUC), one patient with high H4 concentrations” value in data set [3] (clopidogrel 75 mg, single patient later excluded from the correlation) stood at 637 AU·min. In data set [3] (setting [14]), the “Platelet aggregation, one subject with low H4 concentrations” value came out at 747 AU·min. Moreover, the C max in data set [1] (Argentinean subjects, clopidogrel 75 mg) was 0.9 ng/mL; in data set [1] (Egyptian healthy volunteers, clopidogrel 75 mg), 4.4 ng/mL; in data set [1] (US healthy volunteers, fasted state, clopidogrel 75 mg), 1.5 ng/mL; in data set [1] (US healthy volunteers, fed state, clopidogrel 75 mg) it was 2.5 ng/mL. Moreover, the “Fraction of the absorbed drug transformed by carboxyl esterases into CLPM” value in data set [4] is given as “Up to 85%”.

The record behind these values is PMC3899497 (Clinical Pharmacokinetics, 2013).
